Measured values: ChEMBL document CHEMBL5620402, “Development of submicromolar 17β-HSD10 inhibitors and their in vitro and in vivo evaluation” (Eur J Med Chem, 2023)
Activity calls are given as the source filed them. The calls are words filed in the database; no cut-off is given here.

Columns and labels:
[1] = tested on: SH-SY5Y; assay: Reduction in glutathione level in human SH-SY5Y cells at 100 uM measured after 4 hrs by monochlorobimane assay; assay type: functional, cell-based
How it was run: (§1)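 SH-SY5Y cells (passages 14–18) in DMEM/F12 with 15% FBS were exposed to compound (0.1–100 μM) for 4 or 24 h. Monochlorobimane was then added to a final 40 μmol/L, and fluorescence (394/490 nm) was followed for 10 min. GSH is the slope as % of control, mean ± SD, triplicate of ≥3 experiments.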

[2] = tested on: SH-SY5Y; assay: Reduction in glutathione level in human SH-SY5Y cells at 100 uM measured after 24 hrs by monochlorobimane assay; assay type: functional, cell-based; how it was run: as §1

SMILES: CC(=O)Nc1ccc2nc(NC(=O)Nc3ccc(O)c(Cl)c3)sc2c1
- inhibition [1]: Active
- inhibition [2]: inactive
